High-throughput results deposited in PubChem BioAssay by several laboratories.
Compounds with a hit are over-represented: about 2.6% of the library has one in this group of screens.
SENP8 block-1 = SENP8 (human) protease inhibition. Q96LD8. inhibition, % at 20 µM. recombinant SENP8, Nedd8 substrate fluorescence. AID 602440. 360,000 tested, 0.64% active; in the data active means inhibition mostly above about 40%, no sharp cut-off; inactive means mostly below about 27%
Target sequence (Q96LD8 whole entry, looked up): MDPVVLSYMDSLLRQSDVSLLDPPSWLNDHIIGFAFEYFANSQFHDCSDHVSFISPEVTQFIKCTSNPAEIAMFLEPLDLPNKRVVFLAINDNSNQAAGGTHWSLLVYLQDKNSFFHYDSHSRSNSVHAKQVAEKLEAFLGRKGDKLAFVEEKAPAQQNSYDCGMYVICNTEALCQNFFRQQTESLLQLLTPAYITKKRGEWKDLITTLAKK
Platelet DG rel = platelet dense granule release activity | human platelet-rich plasma, SFLLRN dense granule ATP release, luminescence | inhibition, %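 (compounds screened at 7.5 µM in platelet-rich plasma)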 | 300,000 tested, 0.22% active;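 active means mean replicate score, as percent of positive control, at or above 50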
SENP6 inh = blocks the human protease SENP6; Q9GZR1; Recombinant SENP6 catalytic domain, aminoluciferin luminescence; inhibition, % at 10 µM; 330,000 tested, 1.8% active;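 active means inhibition above about 50% at the single tested dose, limit read from the data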;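 further: plate controls were DMSO wells with enzyme for no effect and DMSO wells lacking enzyme for full effect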
SENP1 inh = SENP1 (human) catalytic domain inhibition. Q9P0U3. AID 624204. inhibition, % at 10 µM. 360,000 tested, 0.21% active. recombinant SENP1 catalytic domain, CyPet-SUMO1-YPet FRET cleavage;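 active means inhibition at least 30% at 10 µM, raw YFP signal under a set limit, fluorescence ratio 0.5 to 1.5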;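 further: 0% = enzyme with DMSO and 100% = no enzyme wells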
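system = hSENP1 catalytic domain, recombinant | reagent = SFCypet-SUMO1-SFYpet substrate at 25 nM | doses = one dose per compound, 10 µM, 0.5% DMSO | incubation = enzyme reaction for 50 min at room temperature, dark | measured by = FRET, CFP and YFP emission | controls = no-enzyme low, enzyme-DMSO high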
SENP8 block-2 = inhibitors of human SENP8 protease. Q96LD8. purified SENP8, Z-RLRGG-aminoluciferin cleavage, luminescence. inhibition, % at 10 µM. 330,000 tested, 1.2% active; in the data active means inhibition above about 50%
SENP7 inh = SENP7 protease inhibition; Q9BQF6; recombinant SENP7, Z-RLRGG-aminoluciferin luminescence, 40 min; 330,000 tested, 1.5% active; inhibition, % at 5 µM;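 active means inhibition above about 50% at the single test dose, limit read from the data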;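 further: plate controls were DMSO with enzyme for no effect and no enzyme buffer wells for full effect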
Target sequence (Q9BQF6 706-1050 limits assumed): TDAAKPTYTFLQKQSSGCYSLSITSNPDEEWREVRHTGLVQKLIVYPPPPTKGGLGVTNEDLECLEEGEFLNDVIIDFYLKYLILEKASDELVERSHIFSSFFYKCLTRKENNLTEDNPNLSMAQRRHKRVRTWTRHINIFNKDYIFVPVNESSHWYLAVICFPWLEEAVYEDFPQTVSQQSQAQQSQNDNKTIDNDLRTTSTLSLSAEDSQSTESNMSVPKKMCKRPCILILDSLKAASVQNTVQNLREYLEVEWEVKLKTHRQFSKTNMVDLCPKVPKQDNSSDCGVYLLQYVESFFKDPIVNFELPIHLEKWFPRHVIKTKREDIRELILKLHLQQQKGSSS
SENP1 inh conf = confirmation of human SENP1 SUMO protease inhibitors; shares compounds with SENP1 inh; recombinant SENP1, CyPet-SUMO1-YPet FRET cleavage; inhibition, % at 10 µM; 520 tested, 34% active; in the data active means inhibition mostly above about 35%, no sharp cut-off; inactive means mostly below about 32%;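 further: 0% = enzyme with DMSO and 100% = no enzyme control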
SENP1 kin conf = confirmation of human SENP1 SUMO protease inhibitors, kinetic; recombinant SENP1, CyPet-SUMO1-YPet FRET kinetic cleavage; 520 tested, 26% active; inhibition, % at 10 µM; shares compounds with SENP1 inh; AID 651690; in the data active means inhibition mostly above about 32%, no sharp cut-off; inactive means mostly below about 29%;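 further: 0% = DMSO with enzyme and 100% = no enzyme substrate only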
* marks the source's active call; other numbers are inactive results; i = inactive; ? = inconclusive; / = no result shown.

SMILES	SENP8 block-1	Platelet DG rel	SENP6 inh	SENP1 inh	SENP8 block-2	SENP7 inh	SENP1 inh conf	SENP1 kin conf
Cc1ccccc1-n1cc(C(=O)c2cc(Cl)ccc2O)cc(C#N)c1=O	20.2	0.9	-19.1	43.0*	-7.9	-3.6	35.0	23.7
Cc1nc2ccc(NS(=O)(=O)c3c(F)cccc3F)cc2s1	-12.5	/	-9.0	52.5*	-8.6	9.4	25.9	25.4*
CNC(=O)NC(=O)CSc1ccc(S(=O)(=O)N2CCOCC2)cn1	2.9	/	-9.9	1.4	-10.2	-7.8	/	/
N#C/C(C(N)=O)=C1/SC(Cc2ccc(F)cc2)C(=O)N1c1ccccc1 (centres undefined)	23.7	-3.6	-16.0	70.2*	-10.7	-6.9	-3.6	2.3
COc1ccc(N(C)C(=O)Nc2ccc3nsnc3c2)cc1	4.0	6.5	/	55.5*	/	/	7.9	9.0
CN(Cc1cn(Cc2ccc(Cl)cc2)nn1)C1CN(Cc2cn(Cc3ccc(Cl)cc3)nn2)S(=O)(=O)C1 (centres undefined)	25.6	/	/	1.7	/	/	/	/
C[C@@H]1CN(S(=O)C(C)(C)C)[C@H](CCO)/C1=C\CCO (some centres undefined)	-2.7	/	/	1.0	/	/	/	/
O=C(Cc1ccccc1F)Nc1cc(S(=O)(=O)N2CCOCC2)ccc1N1CCCC1	-0.5	/	15.7	4.5	4.6	3.2	/	/
COc1ccccc1NC(=O)c1cc2n(n1)C(C(F)(F)F)CC(c1ccc3c(c1)OCO3)N2 (centres undefined)	13.7	?	-3.0	38.3*	-1.0	-2.3	31.1	22.6
O=[N+]([O-])c1cccc(/C=C/c2nc(C=Nc3ccccc3)c(O)o2)c1	4.0	11.2	-1.6	32.9*	-3.2	-7.5	17.1	18.4
CC(C)(C)C1CCN2CCCC(c3ccc([N+](=O)[O-])cc3)(C1)C21OCCO1 (centres undefined)	12.1	/	/	-1.0	/	/	/	/
Cc1ccc(N2CC(C(=O)Nc3cccnc3)CC2=O)cc1Cl (centres undefined)	6.0	-2.8	-13.3	-0.9	-0.5	-4.3	/	/
O=C(Nc1ccc2nsnc2c1)N1CCCCC1	i	1.7	13.5	30.7*	2.5	1.1	-7.8	-6.0
Cc1cc(NC(=O)CSc2cn(CC(=O)N(C(C)C)C(C)C)c3ccccc23)no1	4.6	-12.0	-2.3	-0.4	3.2	1.5	/	/
O=C(Nc1ccccc1F)c1ccc([N+](=O)[O-])s1	30.6	1.4	5.9	0.9	-1.3	0.7	/	/
COc1ccccc1-n1cc(C(=O)c2cc(Cl)ccc2O)cc(C#N)c1=O	-11.0	0.6	-4.5	45.5*	0.2	0.1	39.3*	29.0
COc1cc(OC)cc(C(=O)NNC(=O)CCC(=O)c2cc(C)sc2C)c1	-10.1	/	2.5	1.2	3.7	8.7	/	/
COc1ccc(C2=NS(=O)(=O)N(C)C(C(=O)N3CCCCC3)=C2)cc1OC	-230.8	0.6	-10.0	-1.0	4.9	0.2	/	/
CC(=NNc1ccc([N+](=O)[O-])cn1)c1ccc(N)cc1	58.1*	/	/	41.3*	/	/	21.9	13.1
CCC(=O)NC(c1ccco1)c1cc(Br)c2cccnc2c1O (centres undefined)	10.4	/	/	-7.0	/	/	/	/
O=C(c1ccc([N+](=O)[O-])s1)N1CCc2ccccc21	24.5	0.1	-4.4	55.0*	-12.6	3.8	11.2	11.2
CC(C)CNC(=O)c1ccc(C2SCC(=O)N2Cc2ccccc2)cc1 (centres undefined)	-77.2	-4.3	-4.8	46.0*	-3.4	-0.7	35.1*	29.2
O=C1C2=C(SCCS2)C(=O)N1c1ccccc1	22.2	10.2	-8.9	35.9*	-2.2	-2.2	21.4	28.6
Cc1cccc(C)c1NC(=O)C1(C)CN(S(C)(=O)=O)CC(=O)N1Cc1cccs1 (centres undefined)	17.7	/	/	-2.2	/	/	/	/
CC1CC1C(=O)Nc1ccc(S(=O)(=O)N2CCCCC2)cc1 (centres undefined)	4.2	/	-1.1	0.7	26.3	-1.5	/	/
SMILES	SENP8 block-1	Platelet DG rel	SENP6 inh	SENP1 inh	SENP8 block-2	SENP7 inh	SENP1 inh conf	SENP1 kin conf
Cc1ccc(N(C)S(=O)(=O)c2cccc(C(=O)Nc3nc4ccccc4[nH]3)c2)cc1	-53.3	4.2	-8.9	1.9	-1.9	2.7	/	/
Cc1ccc(/C=N/NC(=O)c2ccc3ccccc3c2)s1	-96.0	1.6	-12.1	-2.8	-4.7	-3.0	/	/
O=C(COC(=O)c1ccc(-n2cnnn2)cc1)Nc1cc(Cl)ccc1F	-29.6	/	-5.2	0.7	1.3	-1.2	/	/
O=C1CCC(=O)N1c1ccc(NC2CCN(Cc3ccccc3)CC2)c([N+](=O)[O-])c1	36.9	3.0	-8.5	4.5	0.1	9.3	/	/
COc1ccc(Cl)cc1CC=NNC(=O)c1cccc(C)c1O	-210.6	/	/	2.2	/	/	/	/
CC(=O)Nc1cc(-c2ccc(N3CCN(C)CC3)cc2)cn2c(-c3cccc(C(C)=O)c3)cnc12	3.4	/	/	36.6*	/	/	19.8	13.4
CCCCCCCCn1c2c(c(=N)c3ccccc31)CCC2	-56.4	-11.4	-12.8	2.8	-10.0	-0.3	/	/
O=C(N/N=C/c1ccc(N2CCOCC2)cc1)c1ccc(NS(=O)(=O)c2cccs2)cc1	-406.2	2.0	-16.0	-9.9	-7.3	-6.5	/	/
O=C(N/N=C/c1ccc(N2CCOCC2)cc1)c1ccc(O)cc1	-368.8	13.2	3.0	34.5*	17.4	4.6	25.1	17.3
COc1cccc(C(NC(C)=O)c2nc(-c3cccc(C(C)C)c3)cs2)c1 (centres undefined)	4.2	/	/	0.2	/	/	/	/
Nc1ccc(NC(=O)c2cccs2)c(Cl)c1	0.1	4.2	-7.9	0.2	-5.0	-9.3	/	/
CCCCn1c(=O)[nH]c(=O)c2c1nc(Cn1ncc(Cl)c(Cl)c1=O)n2CCC	-97.4	15.6	13.8	-79.9	-0.4	-2.9	/	/
Cc1ccc(-c2nc(N/N=C/c3cccc([N+](=O)[O-])c3)c3ccccc3n2)cc1	18.8	16.0	14.1	31.2*	-4.8	-2.9	12.3	12.8
CC(C)Oc1cccc(C(=O)NC(=S)Nc2ccc3c4c(cccc24)CC3)c1	-123.2	/	-17.1	36.8*	3.3	-0.6	5.7	2.0
CCN(CC)C(=O)c1[nH]cnc1C(=O)Nc1ccccc1F	7.3	/	/	-0.3	/	/	/	/
O=C(N/N=C/C(Br)=C\c1ccccc1)c1ccco1	13.1	5.6	10.5	0.8	1.9	-0.2	/	/
O=C1CCC[C@@H]2C=C[C@H](c3ccc(Br)cc3)[C@H]3CCN1[C@@H]32	18.2	/	/	1.0	/	/	/	/
Nc1c(-c2ccc(C(F)(F)F)cc2)nc2ncccn12	-1.9	/	/	52.9*	/	/	15.6	8.6
Cc1ccc(/C=C/c2ccc3cccc(O)c3n2)s1	-40.6	-7.1	10.4	-11.1	8.0	3.9	/	/
Clc1ccccc1N=Nc1ccccn1	57.0*	/	/	58.2*	/	/	11.4	12.7
